This is an account of results in ChEMBL document CHEMBL2021795, “Novel epigallocatechin gallate (EGCG) analogs activate AMP-activated protein kinase pathway and target cancer stem cells” (2012).

For orientation: inhibition means the change of the read-out against control, counted positive when it falls. Low readings indicate a weak effect, high ones a strong effect.

Assay [1] concerns MDA-MB-231. The assay is described as follows: Induction of AMPKalpha phosphorylation at T172 residue in human MDA-MB-231 cells at 20 uM after 3 hrs by Western blotting analysis relative to control. The assay is classed as cell-based. A digest of the protocol:
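MDA-MB-231 cells in DMEM/F12 (1:1) with 10% FBS at 37°C, 5% CO2. Compounds were given at 20 μM, metformin at 10 mM, for 3 h. Whole-cell lysates were run on SDS–PAGE, blotted to nitrocellulose and probed for phospho-AMPKα (T172), with ECL detection. Phospho-AMPKα was normalized to β-actin.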
Background: A western blot detects proteins with antibodies after separation by electrophoresis.

Assay [2] relates to MDA-MB-231. Description: Antiproliferative activity against human MDA-MB-231 cells after 24 hrs by MTT assay. The assay is classed as functional, cell-based. In short, it runs like this: (§1)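 MDA-MB-231 cells were grown in 96-well plates to 70–80% confluency. Compounds or metformin were added for 24 h at 37°C, then MTT read-out. Samples were run in triplicate in three independent experiments. Data are mean ± SD, expressed as percent of untreated control (100%).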
On the technique in general: Formazan colour is commonly taken as a measure of viable cells.

Assay [3] has as its system MDA-MB-231. The assay is described as follows: Induction of AMPKalpha phosphorylation at T172 residue in human MDA-MB-231 cells after 3 hrs by Western blotting analysis relative to control. The assay is classed as cell-based. In short, it runs like this:
(§2)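 MDA-MB-231 cells grown in DMEM/F12 (1:1) with 10% FBS, penicillin/streptomycin at 37°C, 5% CO2. Exposed to compounds over a concentration series for 3 h. Whole-cell extracts were separated by SDS–PAGE and transferred to nitrocellulose. Blots were probed with the indicated antibodies (p-AMPKα, p-Raptor, p21, β-actin) and detected by ECL. p-AMPKα was normalized to β-actin.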

The subject of assay [4] is MDA-MB-231. The assay is described as follows: Activation of AMPKalpha in human MDA-MB-231 cells assessed as increase in Raptor S792 phosphorylation after 3 hrs by Western blotting analysis relative to control. The assay is classed as cell-based. In short, it runs like this:
as §2

A short description of assay [5]: Activation of AMPKalpha in human MDA-MB-231 cells assessed as suppression of mTOR pathway measuring decrease in p70-S6K T389 phosphorylation at 5 to 40 uM after 3 hrs by Western blotting analysis relative to control. The assay is classed as cell-based.
For assay [6], the system named is MDA-MB-231. Description: Induction of AMPKalpha-mediated up-regulation of p21 in human MDA-MB-231 cells at 5 to 40 uM after 3 hrs by Western blotting analysis relative to control. The assay is classed as cell-based. In short, it runs like this:
as §2

Assay [7] relates to MDA-MB-231. Description: Inhibition of mammosphere formation in human MDA-MB-231 cells at 10 uM after 7 days by inverted phase-contrast microscopy. The conditions noted are these: MDA-MB-231, 168 h. The assay is classed as functional. A digest of the protocol: (§3)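 Single MDA-MB-231 cells were seeded at 1,000 cells/well in ultra-low-attachment 6-well plates. Sphere medium was DMEM/F12 1:1 with B-27, N-2 and penicillin/streptomycin, topped up every 3–4 days. Cells were exposed to compounds or metformin for 7 days. Spheres were collected by centrifugation (300 g, 5 min) and counted under an inverted phase-contrast microscope. Mean of three experiments.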

Assay [8] concerns MDA-MB-231. The assay is described as follows: Inhibition of mammosphere formation in human MDA-MB-231 cells at 20 uM after 7 days by inverted phase-contrast microscopy. The assay is classed as functional. The following applies: MDA-MB-231, 168 h. A digest of the protocol: as §3
For assay [9], the system named is MDA-MB-231. The assay is described as follows: Cytotoxicity against human MDA-MB-231 cells assessed as CD44+high/CD24-low cells at 10 uM after 48 hrs by FACS-flow cytometry (reference value: 45%). The assay is classed as functional. In short, it runs like this: (§4)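 MDA-MB-231 cells were cultured 5 days on low-adherent plates in sphere medium. Spheres were dissociated with accutase (37°C, 5 min), reseeded and treated with compounds for 48 h. Cells were detached with 0.02% EDTA/PBS and stained with anti-CD44-FITC and anti-CD24-PE or isotype controls for 30 min at 4°C in the dark. The CD44high/CD24low fraction was measured by flow cytometry. Mean of three experiments.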

For assay [10], the system named is MDA-MB-231. Description: Cytotoxicity against human MDA-MB-231 cells assessed as CD44+high/CD24-low cells at 20 uM after 48 hrs by FACS-flow cytometry (reference value: 45%). The assay is classed as functional. In short, it runs like this:
as §4
Background: Flow cytometry measures light scatter and fluorescence of single cells or particles in a stream.

The test system of assay [11] is MDA-MB-231. Description: Cytotoxicity against human MDA-MB-231 cells assessed as CD44+high/CD24-low cells after 48 hrs by FACS-flow cytometry (reference value: 45%). The assay is classed as functional, cell-based. A digest of the protocol: as §4
Assay [12] concerns MDA-MB-231. The assay is described as follows: Induction of AMPKalpha phosphorylation at T172 residue in human MDA-MB-231 cells at 10 mM after 3 hrs by Western blotting analysis relative to control. The assay is classed as cell-based. In short, it runs like this: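 MDA-MB-231 human breast cancer cells grown in DMEM/F12 (1:1) with 10% FBS, penicillin and streptomycin at 37°C, 5% CO2. Treated for 3 h, then whole-cell extracts separated by SDS–PAGE, blotted to nitrocellulose and detected by ECL. Phospho-AMPKα (T172) band normalized to β-actin.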

The test system of assay [13] is MDA-MB-231. Description: Antiproliferative activity against human MDA-MB-231 cells at 1 to 20 mM after 24 hrs by MTT assay. The assay is classed as functional, cell-based. A digest of the protocol:
as §1

Assay [14] concerns MDA-MB-231. The assay is described as follows: Inhibition of mammosphere formation in human MDA-MB-231 cells at 5 mM after 7 days by inverted phase-contrast microscopy. The following applies: MDA-MB-231, 168 h. The assay is classed as functional. In short, it runs like this: as §3
Assay [15] deals with MDA-MB-231. The assay is described as follows: Inhibition of mammosphere formation in human MDA-MB-231 cells at 10 mM after 7 days by inverted phase-contrast microscopy. The assay is classed as functional. The conditions noted are these: MDA-MB-231, 168 h. A digest of the protocol: as §3

Active and inactive are the calls of the source. The calls are words filed in the database; no cut-off is given here.

Molecule `Nc1ccc(C(=O)O[C@H]2Cc3ccccc3C[C@H]2OC(=O)c2ccc(N)cc2)cc1` yielded a fold change (FC) with MDA-MB-231 [1] of 13.7. In addition, the Activity entry with MDA-MB-231 [2] is “Dose-dependent effect”; with MDA-MB-231 [3], “Dose-dependent effect”; in the assay on MDA-MB-231 [4], “Dose-dependent effect”; with MDA-MB-231 [9], 25.6%; with MDA-MB-231 [10] it was 13.9%; in the assay with MDA-MB-231 [11], “Dose-dependent effect”. Besides, the result (in [5]; in the assay on MDA-MB-231 [6]) was Active. In addition, the inhibition at 10 µM in the assay on MDA-MB-231 [7] was determined as 52.2%. Also, the inhibition at 20 µM in the assay on MDA-MB-231 [8] worked out at 73.3%.
The molecule `O=C(O[C@H]1Cc2ccccc2C[C@H]1OC(=O)c1cc(O)cc(O)c1)c1cc(O)cc(O)c1` registered a fold change (FC) in the assay on MDA-MB-231 [1] of 5.1.
On to `O=C(O[C@H]1Cc2ccccc2C[C@H]1OC(=O)c1cc(O)c(O)c(O)c1)c1cc(O)c(O)c(O)c1`, for which the fold change (FC) in the assay with MDA-MB-231 [1] worked out at 5.1.
`CN(C)C(=N)NC(=N)N` [METFORMIN] came in with a fold change (FC) in the assay on MDA-MB-231 [12] of 6.3. Besides, the outcome with MDA-MB-231 [13] was Active. Also, in the assay with MDA-MB-231 [14], the inhibition at 5000 µM was 41.4%. In the assay with MDA-MB-231 [15], this molecule came in with an inhibition at 10000 µM of 67.6%.
On to `O=C(O[C@@H]1Cc2c(O)cc(O)cc2O[C@@H]1c1cc(O)c(O)c(O)c1)c1cc(O)c(O)c(O)c1` [EPIGALOCATECHIN GALLATE], for which, in the assay on MDA-MB-231 [1], the fold change (FC) turned out to be 3.9. Further, the result in the assay with MDA-MB-231 [2] was Active. The same molecule registered an inhibition at 10 µM in the assay with MDA-MB-231 [7] of 20.1%. This molecule yielded an inhibition at 20 µM with MDA-MB-231 [8] of 51.3%.
Turning to `CC(=O)Nc1ccc(C(=O)O[C@H]2Cc3ccccc3C[C@H]2OC(=O)c2ccc(NC(C)=O)cc2)cc1`, the fold change (FC) with MDA-MB-231 [1] was determined as 6.
The same measure, in the same setting: the value for `CC(=O)Oc1cc(OC(C)=O)c2c(c1)O[C@H](c1cc(OC(C)=O)c(OC(C)=O)c(OC(C)=O)c1)[C@H](OC(=O)c1cc(OC(C)=O)c(OC(C)=O)c(OC(C)=O)c1)C2` was 3.9.
For the molecule `O=C(O[C@H]1Cc2ccccc2C[C@H]1OC(=O)c1cc(O)c(Br)c(O)c1)c1cc(O)c(Br)c(O)c1`, in the assay on MDA-MB-231 [1], the fold change (FC) is 13.5. Also, the Activity result with MDA-MB-231 [2] is “Dose-dependent effect”; in the assay with MDA-MB-231 [3], “Dose-dependent effect”; with MDA-MB-231 [4], “Dose-dependent effect”; in the assay with MDA-MB-231 [9] it was 30.5%; in the assay on MDA-MB-231 [10] it was 18%; in the assay with MDA-MB-231 [11] it was “Dose-dependent effect”. For the same molecule, the result (in assay [5]; in the assay on MDA-MB-231 [6]) was Active. In the assay on MDA-MB-231 [7], this molecule came in with an inhibition at 10 µM of 45.1%. This molecule also showed an inhibition at 20 µM with MDA-MB-231 [8] of 66.7%.
